Assay results taken from PubChem BioAssay AID588703 (Broad Institute, 2011).
The source made the active and inactive calls. How the calls were made is not given here.

tested on: not listed separately; test: HMLE_shTWIST cancer stem cell-like viability inhibition, dose response, CellTiter-Glo luminescence, dry powder (AID 588703); conditions: HMLE_shTWIST viability, CellTiter-Glo luminescence, 72 h
Outline: (§1)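 Material: HMLE_shTWIST stable human breast line, EMT-induced, CSC-like | Quantity: 1000 cells/well | Buffer or medium: Screening medium without serum | Timing: Compound added 24 h after seeding, then 72 h exposure | Measured by: CellTiter-Glo luminescence | Controls: DMSO-only wells as negative control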

In the case of `O=C(COc1ccc(Cl)cc1Cl)N/N=C/c1cnc[nH]1`, the outcome is reported as “inactive”.

tested on: HMLE_shTWIST viability, CellTiter-Glo luminescence, 72 h; test: as above; conditions: not given
Outline: as §1

In order of falling AC50:
1. CC(C)(C)c1ccc2c(c1)OC(C(=O)N/N=C/c1ccc[nH]1)CO2 (configuration not stated)  2890 nM
2. O=C(COc1ccc(Cl)cc1Cl)N/N=C/c1ccc[nH]1  2210 nM
3. Cc1cc(Cl)ccc1OCC(=O)N/N=C/c1ccc[nH]1  1600 nM
4. O=C(COc1cc(Cl)ccc1Cl)N/N=C/c1ccc[nH]1  920 nM
5. O=C(N/N=C/c1ccc[nH]1)c1cc2ccccc2o1  180 nM
6. O=C(COc1c(Cl)cc(Cl)cc1Cl)N/N=C/c1ccc[nH]1  110 nM
